Laboratory results published in ChEMBL document CHEMBL1149096 (J Med Chem, 2004).
Values joined by “and” are separate entries in the source; they are usually repeats but may differ in a detail not shown here. Identical values can stand only once. Active and inactive are the calls of the source.

Assays:
[1] = organism: Cavia porcellus; experiment: Selectivity given as ratio of kappa receptor to delta receptor
[2] = target: Delta-type opioid receptor (Mus musculus) (UniProt P32300); experiment: Agonist activity by the maximum response towards opioid receptor delta 1 induced contractions in mouse vas deferens (MVD) smooth muscle contraction assays; format: functional, tissue-based
Delta-type opioid receptor (Mus musculus), sequence (P32300 whole entry): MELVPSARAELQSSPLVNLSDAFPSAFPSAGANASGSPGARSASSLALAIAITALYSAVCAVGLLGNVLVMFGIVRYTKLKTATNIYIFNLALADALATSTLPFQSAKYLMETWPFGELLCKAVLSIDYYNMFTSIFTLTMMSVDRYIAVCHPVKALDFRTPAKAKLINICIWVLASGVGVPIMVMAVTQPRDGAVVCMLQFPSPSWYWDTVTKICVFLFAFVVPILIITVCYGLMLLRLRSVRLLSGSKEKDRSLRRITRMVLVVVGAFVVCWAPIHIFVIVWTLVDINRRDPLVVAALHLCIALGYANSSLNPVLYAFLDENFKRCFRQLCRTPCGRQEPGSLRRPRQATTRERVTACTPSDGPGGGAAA
Method in brief: (§1)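 Electrically stimulated MVD (male ICR mice, 25-40 g) and GPI longitudinal muscle myenteric plexus strips (male Hartley guinea pigs, 250-500 g). Baths held 37 °C oxygenated Krebs bicarbonate (Mg-free for MVD), tension 1 g GPI / 0.5 g MVD. Stimulation 0.1 Hz, 0.4 ms pulses (2 ms MVD), supramaximal voltage. […] IC50 from two to four tissues by nonlinear least squares.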

[3] = target: Opioid receptors; mu & delta (Rattus norvegicus) (UniProt P33533+P33535); experiment: Selectivity given as ratio of mu receptor to delta receptor; format: protein assay
Opioid receptors; mu & delta (Rattus norvegicus), sequence (P33533 whole entry, looked up): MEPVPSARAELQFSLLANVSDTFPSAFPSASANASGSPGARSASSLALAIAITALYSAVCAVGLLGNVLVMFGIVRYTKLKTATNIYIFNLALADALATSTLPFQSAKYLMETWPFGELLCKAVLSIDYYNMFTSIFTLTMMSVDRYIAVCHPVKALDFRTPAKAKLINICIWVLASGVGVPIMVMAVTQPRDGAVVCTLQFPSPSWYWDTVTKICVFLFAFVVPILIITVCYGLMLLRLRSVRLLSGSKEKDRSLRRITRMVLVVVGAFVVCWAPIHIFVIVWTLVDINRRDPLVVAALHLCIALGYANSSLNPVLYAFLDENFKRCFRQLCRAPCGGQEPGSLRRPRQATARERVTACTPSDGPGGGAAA
Opioid receptors; mu & delta (Rattus norvegicus), sequence (P33535 whole entry, looked up): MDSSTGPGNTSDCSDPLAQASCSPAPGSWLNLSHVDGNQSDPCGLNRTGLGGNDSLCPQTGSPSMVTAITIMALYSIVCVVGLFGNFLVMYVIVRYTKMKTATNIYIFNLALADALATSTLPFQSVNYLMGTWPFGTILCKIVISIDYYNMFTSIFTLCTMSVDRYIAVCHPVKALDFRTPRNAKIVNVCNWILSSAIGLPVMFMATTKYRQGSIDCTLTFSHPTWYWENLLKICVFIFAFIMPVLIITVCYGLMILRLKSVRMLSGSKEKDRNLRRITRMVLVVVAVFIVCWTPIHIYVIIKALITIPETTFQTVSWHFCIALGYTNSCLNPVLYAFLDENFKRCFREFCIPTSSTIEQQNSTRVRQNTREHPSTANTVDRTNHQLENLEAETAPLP

[4] = target: T1, Kappa-type opioid receptor (Cavia porcellus, UniProt P41144); experiment: Binding affinity at Opioid receptor kappa 1 by displacement of [3H]U-69593 in guinea pig brain membranes; format: cell membranes, Membrane
T1 sequence (P41144 whole entry): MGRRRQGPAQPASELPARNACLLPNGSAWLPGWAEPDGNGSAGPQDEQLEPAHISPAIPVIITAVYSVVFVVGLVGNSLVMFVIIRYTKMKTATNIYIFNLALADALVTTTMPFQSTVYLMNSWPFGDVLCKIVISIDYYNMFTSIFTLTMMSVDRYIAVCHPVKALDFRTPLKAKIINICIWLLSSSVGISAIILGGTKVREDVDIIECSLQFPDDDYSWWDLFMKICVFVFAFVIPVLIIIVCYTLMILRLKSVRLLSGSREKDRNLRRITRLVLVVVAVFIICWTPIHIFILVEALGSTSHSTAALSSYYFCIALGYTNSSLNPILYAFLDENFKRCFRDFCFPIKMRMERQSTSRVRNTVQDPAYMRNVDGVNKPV

[5] = target: Delta-type opioid receptor (Rattus norvegicus, UniProt P33533); experiment: Binding affinity at opioid receptor delta 1 by displacement of [3H]DADLE in rat brain membrane; format: cell membranes
Delta-type opioid receptor, sequence (P33533 whole entry): as the sequence (P33533 whole entry, looked up) above

[6] = target: T2, Mu-type opioid receptor (Cavia porcellus, UniProt P97266); experiment: Agonistic activity towards Opioid receptor mu 1 was determined in [35S]GTP-gamma-S, binding assay in guinea pig caudate; g = not active as an agonist; format: functional
T2 sequence (P97266 whole entry): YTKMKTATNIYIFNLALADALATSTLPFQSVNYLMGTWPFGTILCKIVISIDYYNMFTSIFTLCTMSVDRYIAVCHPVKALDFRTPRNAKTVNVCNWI
Method in brief: (§2)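 Guinea pig caudate membranes (10-20 µg protein) incubated 3 h at 22 °C in Tris-HCl pH 7.4 containing 100 mM NaCl, 10 mM MgCl2, 1 mM EDTA, 100 µM GDP and 0.05-0.1 nM [35S]GTP-γ-S, then filtered and counted. Nonspecific binding defined with 10 µM GTP-γ-S. Site isolation used CTAP, nor-BNI, NTI or TIPP. […] Three experiments pooled; logistic fit.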

[7] = target: T1, Kappa-type opioid receptor; experiment: Agonistic activity towards Opioid receptor kappa 1 was determined in [35S]GTP-gamma-S, binding assay in guinea pig caudate; g = not active as an agonist; format: functional; method in brief: as §2
[8] = target: T2, Mu-type opioid receptor; experiment: Inhibitory concentration for inhibition of Opioid receptor mu 1 induced contractions in guinea pig ileum (GPI) smooth muscle assays; format: functional, tissue-based
Method in brief: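 Electrically stimulated MVD (male ICR mice, 25-40 g) and GPI longitudinal muscle myenteric plexus strips (male Hartley guinea pigs, 250-500 g). Baths held 37 °C oxygenated Krebs bicarbonate (Mg-free for MVD), tension 1 g GPI / 0.5 g MVD. Stimulation 0.1 Hz, 0.4 ms pulses (2 ms MVD), supramaximal voltage. IC50 from two to four tissues by nonlinear least squares.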

[9] = organism: Mus musculus; experiment: Antinociceptive effect was determined at 100 nM in mouse; format: functional
[10] = target: T2, Mu-type opioid receptor; experiment: Apparent binding affinity of compound was determined by antagonism towards Opioid receptor mu 1 in [35S]GTP-gamma-S, binding assay in guinea pig caudate; format: functional
[11] = target: Mu-type opioid receptor (Cavia porcellus) (UniProt P97266); conditions: Ileum
Mu-type opioid receptor (Cavia porcellus), sequence (P97266 whole entry): as above

[12] = target: Delta-type opioid receptor (Mus musculus) (UniProt P32300); conditions: Vas deferens
[13] = target: T3, Mu-type opioid receptor (Rattus norvegicus, UniProt P33535); experiment: Binding affinity at Opioid receptor mu 1 by displacement of [3H]DAMGO in rat brain membrane; format: cell membranes
T3 sequence (P33535 whole entry): as the sequence (P33535 whole entry, looked up) above

[14] = organism: Mus musculus; experiment: Antinociceptive effect was determined by the ability to exhibit 80% reduction of naloxone induced sensitivity; No; format: functional, organism-based
[15] = target: Mu-type opioid receptor (Cavia porcellus) (UniProt P97266); conditions: Ileum, filed as agonist
[16] = target: T2, Mu-type opioid receptor; experiment: Agonistic activity towards Opioid receptor mu 1 was determined in [35S]GTP-gamma-S, binding assay in guinea pig caudate; format: functional; method in brief: as §2
[17] = target: Delta-type opioid receptor (Mus musculus) (UniProt P32300); conditions: Vas deferens; filed as agonist
[18] = target: T1, Kappa-type opioid receptor; experiment: Apparent binding affinity of compound was determined by antagonism towards Opioid receptor kappa 1 in [35S]GTP-gamma-S, binding assay in guinea pig caudate; format: functional
[19] = test system: Mus musculus; experiment: Analgesic activity was calculated at time of peak drug effect when administered (icv) in mouse warm-water tail withdrawal assay; format: functional
Method in brief: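 Male ICR mice dosed icv (5 µL; water or 100% DMSO) under light ether anaesthesia. 55 °C warm-water tail withdrawal read at 10-180 min, cutoff 10 s. %MPE = 100 × (test − control)/(cutoff − control). A50 and 95% CI taken at peak effect by linear regression.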

[20] = target: T1, Kappa-type opioid receptor; experiment: Agonistic activity towards Opioid receptor kappa 1 was determined in [35S]GTP-gamma-S, binding assay in guinea pig caudate; format: functional; method in brief: as §2
[21] = organism: Mus musculus; experiment: Antinociceptive effect was determined by the ability to exhibit 80% reduction of naloxone induced sensitivity; Yes; format: functional, organism-based
[22] = target: T1, Kappa-type opioid receptor; experiment: Inhibitory concentration required for 50% inhibition of antagonism towards Opioid receptor kappa 1 in [35S]GTP-gamma-S, binding assay in guinea pig caudate; format: functional
[23] = organism: Cavia porcellus; conditions: Ileum, filed as agonist
[24] = target: Delta-type opioid receptor (Mus musculus) (UniProt P32300); conditions: Vas deferens; filed as agonist; remark: listed apart in the source
[25] = target: Mu-type opioid receptor (Cavia porcellus) (UniProt P97266); conditions: Ileum, filed as agonist; remark: listed apart in the source
[26] = target: Delta-type opioid receptor (Mus musculus) (UniProt P32300); experiment: Agonist activity by the max response towards opioid receptor delta 1 induced contractions in mouse vas deferens (MVD) smooth muscle contraction assays; format: functional, tissue-based; method in brief: as §1
[27] = target: T3, Mu-type opioid receptor; experiment: Binding affinity at Opioid receptor mu 1 by displacement of [3H]DAMGO at 1.4 to 3.0 nM in rat brain membrane; format: cell membranes
Method in brief: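 Rat brain membranes freshly homogenised in ice-cold 10 mM Tris-HCl pH 7.0, centrifuged twice at 30000g, then resuspended in 50 mM Tris-HCl pH 7.4. […] Nonspecific binding was defined with 20 µM levallorphan. Two experiments were pooled and fitted by logistic regression, with Ki = IC50/(1+[L]/Kd).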

[28] = target: T2, Mu-type opioid receptor; experiment: Apparent binding affinity of compound was determined by antagonism towards Opioid receptor mu 1in [35S]GTP-gamma-S, binding assay in guinea pig caudate; i = could not be calculated because of agonist activity; format: functional
[29] = organism: Mus musculus; experiment: Antinociceptive effect was determined at 300 nM in mouse; format: functional
[30] = organism: Mus musculus; experiment: Antinociceptive effect was determined by the ability to exhibit 80% reduction of naloxone induced sensitivity; Partial; format: functional, organism-based
[31] = target: T2, Mu-type opioid receptor; experiment: Antagonism of compound towards Opioid receptor mu 1 was determined using PL-017 in guinea pig ileum (GPI) smooth muscle contraction assays; d = agonist effect was observed; format: functional, tissue-based
[32] = target: Delta-type opioid receptor (Mus musculus) (UniProt P32300); conditions: Vas deferens; filed as agonist; remark: listed apart in the source
[33] = target: Mu-type opioid receptor (Cavia porcellus) (UniProt P97266)

Oc1ccc2c3c1O[C@H]1c4ncccc4C[C@@]4(O)[C@@H](C2)N(CC2CC2)CC[C@]314
Ratio [1]: 11
Response [2]: 0%
Ratio [3]: 1.9

Oc1ccc2c3c1O[C@H]1c4[nH]c5ccccc5c4C[C@@]4(O)[C@@H](C2)N(CC2CC2)CC[C@]314 [NALTRINDOLE]
Ki [4]: 75 nM
Ki [5]: 1.6 nM
Response [2]: 16% and 18%
EC50 [6]: Not Active
EC50 [7]: Not Active

Oc1ccc2c3c1O[C@H]1c4ncc(-c5ccc(Cl)cc5)cc4C[C@@]4(O)[C@@H](C2)N(CC2CC2)CC[C@]314
IC50 [8]: 163 nM
Activity [9]: 21%
Response [2]: 21%
Ki [10]: 7.8 nM
EC50 [6]: Not Active
EC50 [7]: Not Active

Oc1ccc2c3c1O[C@H]1c4ncc(-c5ccccc5)cc4C[C@@]4(O)[C@@H](C2)N(CC2CC2)CC[C@]314
Ke [11]: 43 nM
Ratio [1]: 20
Response [2]: 4.7%
Ke [12]: 3.7 nM
Ratio [3]: 16

CN1CC[C@]23c4c5ccc(O)c4O[C@H]2c2ncc(-c4ccc(Br)cc4)cc2C[C@@]3(O)[C@H]1C5
Ki [4]: 432 nM
Ki [13]: 196 nM
Ki [5]: 4 nM
Ratio [1]: 108
Ratio [3]: 49

COc1ccc2c3c1O[C@H]1c4ncc(-c5ccc(Cl)cc5)cc4C[C@@]4(O)[C@@H](C2)N(C)CC[C@]314
Ki [4]: > 7100 nM

CN1CC[C@]23c4c5ccc(O)c4O[C@H]2c2ncc(-c4ccccc4)cc2C[C@@]3(O)[C@H]1C5
Activity [14]: inactive
IC50 [8]: 211 nM
Ke [15]: Agonist
EC50 ([16]; read-out: EC50): 660 nM
Ke [17]: Agonist
Activity [9]: 64%
Ratio [1]: 124
Ki [18]: > 1000 nM
Ki [10]: > 1000 nM
Ratio [3]: 9
EC50 [7]: Not Active

CN1CC[C@]23c4c5ccc(O)c4O[C@H]2c2ncc(-c4ccc(Br)cc4)cc2C[C@H]3[C@H]1C5
A50 [19]: 47.2 nM
IC50 [8]: 666 nM
Ke [15]: Agonist
Ratio [1]: 18
Response [2]: 44%
Ke [12]: 20 nM
Ki [10]: > 1000 nM
EC50 [20]: Not Active
Activity [21]: Active
EC50 ([6]; read-out: EC50): 3220 nM
Ratio [3]: 40

CN1CC[C@]23c4c5ccc(O)c4O[C@H]2c2ncc(-c4ccc(Cl)c(Cl)c4)cc2C[C@H]3[C@H]1C5
IC50 [8]: 447 nM
Ki [22]: 4770 nM
Ke [23]: Agonist
Activity [9]: 44%
Ratio [1]: 75
Ke [24]: Agonist
Ki [10]: > 1000 nM
EC50 [20]: Not Active
EC50 ([6]; read-out: EC50): 1310 nM
Ratio [3]: 25

Oc1ccc2c3c1O[C@H]1c4ncc(-c5ccc(Cl)cc5)cc4C[C@H]4[C@@H](C2)N(CC2CC2)CC[C@]314
IC50 [8]: 109 nM
Ke [25]: Agonist
Ratio [1]: 2.3
Ke [12]: 6 nM
Ki [10]: 9.2 nM
EC50 [6]: Not Active
Ratio [3]: 24
EC50 [7]: Not Active
Response [26]: 7.9%

COc1ccc2c3c1O[C@H]1c4ncc(-c5ccc(Br)cc5)cc4C[C@@]4(O)[C@@H](C2)N(C)CC[C@]314
Ki [4]: 7370 nM
Ki [13]: 1890 nM
Ki [5]: 23 nM
Ratio [1]: 320
Ratio [3]: 82

COc1ccc2c3c1O[C@H]1c4ncc(-c5ccccc5)cc4C[C@@]4(O)[C@@H](C2)N(C)CC[C@]314
Ki [27]: 894 nM
Ki [4]: > 10000 nM
Ki [5]: 34 nM
Ratio [1]: > 294
Ratio [3]: 26

C=CCN1C[C@H](C)N([C@H](c2ccc(C(=O)N(CC)CC)cc2)c2cccc(OC)c2)C[C@H]1C [SNC-80]
Ki [4]: 8760 nM
Ki [13]: 8070 nM

CN1CC[C@]23c4c5ccc(O)c4O[C@H]2c2ncc(-c4ccc(Cl)cc4Cl)cc2C[C@H]3[C@H]1C5
IC50 [8]: 724 nM
Ke [25]: Agonist
Activity [9]: 40%
Ratio [1]: 366
Ke [12]: 5.02 nM
Ki [10]: > 1000 nM
EC50 [20]: Not Active
EC50 ([6]; read-out: EC50): 225 nM
Ratio [3]: 88
Response [26]: 28.3%

C[C@@H](NC(=O)[C@@H](N)Cc1ccc(O)cc1)C(=O)NCC(=O)N(C)[C@@H](Cc1ccccc1)C(=O)NCCO [DAMGO]
Ki [4]: 5820 nM
Ki [5]: 469 nM

CN1CC[C@]23c4c5ccc(O)c4O[C@H]2c2ncccc2C[C@@]3(O)[C@H]1C5
A50 [19]: 67.1 nM
IC50 [8]: 523 nM
EC50 ([16]; read-out: EC50): 3000 nM
Ratio [1]: 15
Ki [18]: > 1000 nM
Ki [10]: > 1000 nM
Activity [21]: Active
Ratio [3]: 0.4
EC50 [7]: Not Active
Response [26]: 49%

CN1CC[C@]23c4c5ccc(O)c4O[C@H]2c2ncc(-c4ccc(Cl)cc4)cc2C[C@H]3[C@H]1C5
Ki [28]: Agonist
A50 [19]: 42.8 nM
IC50 [8]: 177 nM
Ke [25]: Agonist
Ratio [1]: 18
Ke [12]: 21.9 nM
EC50 [20]: Not Active
Activity [21]: Active
EC50 ([6]; read-out: EC50): 900 nM
Ratio [3]: 34

CN1CC[C@]23c4c5ccc(O)c4O[C@H]2c2ncc(-c4ccc(Cl)cc4)cc2C[C@@]3(O)[C@H]1C5
Activity [29]: 43%
Ke [15]: Agonist
Ki [5]: 3.9 nM
Activity [30]: Weak activity
Ratio [1]: 120
Response [2]: 58%
Ke [12]: 38.2
EC50 [6]: Not Active
Ratio [3]: 59
EC50 [7]: Not Active

CN1CC[C@]23c4c5ccc(O)c4O[C@H]2c2ncc(-c4ccccc4)cc2C[C@H]3[C@H]1C5
EC50 [31]: 1030 nM
IC50 [8]: 98.7 nM
EC50 [16]: Not Active
Ke [32]: Agonist
Activity [9]: 48%
Ratio [1]: 43
Ke [33]: inactive
Ki [18]: > 1000 nM
Ki [10]: > 1000 nM
Activity [21]: Active
Ratio [3]: 13

CN1CC[C@]23c4c5ccc(O)c4O[C@H]2c2ncccc2C[C@H]3[C@H]1C5
Activity [14]: inactive
IC50 [8]: 67.7 nM
EC50 ([16]; read-out: EC50): 3000 nM
Ke [25]: Agonist
Ke [32]: Agonist
Activity [9]: 75%
Ratio [1]: 8
Ki [18]: > 1000 nM
Ki [10]: > 1000 nM
Ratio [3]: 1.6
EC50 [7]: Not Active
